Assay results published in ChEMBL document CHEMBL2331458, “Examination of the mode of action of the almiramide family of natural products against the kinetoplastid parasite Trypanosoma brucei” (J Nat Prod, 2013).
Calls of active or inactive are those of the source. The rule behind the calls is not given here. Starred links: 1 amine or outer side, 2 acyl side, 3 side chain; linkers in the order of their positions; H or OH if unused. Non-standard residues stand in square brackets, D forms with d. Residues, ends and D or L forms follow the SMILES beside them. *: point of attachment. BODIPY(FL) = CC1=CC(C)=[N+]2C1=Cc1ccc(CCC(=O)*)n1[B-]2(F)F; Ethylenediamine = C(CN[*:2])N[*:1]; NMeF = CN[C@@H](Cc1ccccc1)C(=O)O; X1 = CN(CCCCCCCCC(=O)[*:2])[*:1]; Oct(7)enoyl = C=CCCCCCC(=O)*; NMeV = CN[C@H](C(=O)O)C(C)C; NMeA = CN[C@@H](C)C(=O)O

What was measured:
[1] = Drug uptake in 120 hrs post fertilized zebrafish embryo intestinal tract at 1 to 270 uM after 3 hrs by confocal microscopic analysis; type: ADME, Danio rerio; conditions: in vivo
Outline: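 Zebrafish embryos at 48 and 120 h post fertilization were incubated with fluorescent probe or fluorophore control in methylene blue-free egg water at 270, 90, 30 and 0 µM, three embryos per treatment. Localization was imaged by confocal microscopy after 3 h.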

[2] = system: Trypanosoma brucei brucei; test: Binding affinity to Trypanosoma brucei brucei 427-221 PEX11 at 50 uM by […] staining method
Outline: (§1)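 Procyclic trypanosomes spread on glass, dried, fixed in 70% EtOH, then permeabilized in PBS/0.2% Triton for 20 min and blocked in PBS/0.5% gelatin. Anti-aldolase (1:500, 1 h) marked glycosomes. Cells were then stained 1 h with probe (5 or 50 µM) plus Alexa 594 anti-rabbit and 100 ng/mL DAPI. Imaged by epifluorescence at 100× oil.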

[3] = system: Trypanosoma brucei brucei; test: Binding affinity to Trypanosoma brucei brucei 427-221 GIM5 at 50 uM by […] staining method; outline: as §1
[4] = system: Trypanosoma brucei brucei; test: Binding affinity to Trypanosoma brucei brucei 427-221 kinetoplast DNA at 5 uM after 1 hr by DAPI staining method; outline: as §1
[5] = Drug uptake in Trypanosoma brucei brucei 427-221 cytosol at 5 uM after 1 hr by DAPI staining method; type: ADME; outline: as §1
[6] = system: Trypanosoma brucei brucei; test: Antiparasitic activity against Trypanosoma brucei brucei 427-221 assessed as growth inhibition up to 3.1 uM after 48 hrs by cellTiter-Glo assay; type: functional, organism-based
Outline: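 T. b. brucei 427-221 bloodstream forms, grown in HMI-9 with 10% FBS and 10% Serum Plus at 37 °C, 5% CO2. Seeded at 2×10^4/mL with DMSO-serially diluted compound (1% DMSO final) for 48 h. Thimerosal 2 µM final served as positive control. Viability read by CellTiter-Glo ATP luminescence; % inhibition normalized to controls, IC50 by curve fit.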

[7] = Drug uptake in Trypanosoma brucei brucei 427-221 nucleus at 5 uM after 1 hr by DAPI staining method; type: ADME; outline: as §1
[8] = Toxicity in 48 hrs post fertilized zebrafish embryo assessed as survival after 24 hrs by inverted microscopic analysis; type: organism-based, Danio rerio; conditions: in vivo, read-out: MTD
[9] = Selectivity index, ratio of LD50 for african green monkey Vero cells to IC50 for Trypanosoma brucei brucei 427-221; type: toxicity, cell-based; conditions: read-out: Ratio LD50/IC50
[10] = Cytotoxicity against african green monkey Vero cells; type: cell-based; conditions: chlorocebus sabaeus, read-out: LD50 (the source's name)
[11] = system: Trypanosoma brucei brucei; test: Antiparasitic activity against Trypanosoma brucei brucei 427-221 assessed as growth inhibition after 48 hrs by cellTiter-Glo assay; type: functional, organism-based; conditions: 427-221, 48 h
Outline: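 T. b. brucei 427-221 was grown at 37 °C and 5% CO2 in HMI-9 with 10% FBS, 10% Serum Plus and penicillin/streptomycin, then seeded at 2×10^4/mL. Compounds were serially diluted in DMSO (1% final) and exposed for 48 h. Viability was read by CellTiter-Glo ATP luminescence. Percent inhibition was normalized to thimerosal (2 µM final) and DMSO controls, and IC50 was derived by curve fitting.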

Row | Structure (SMILES) | Drug uptake [1] | Activity [2] | Activity [3] | Activity [4] | Drug uptake [5] | Activity [6] | Drug uptake [7] | MNTC at 24 h [8] [µM] | selectivity ratio [9] | CC50 [10] [µM] | IC50 [11] [µM]
1 | C=CCCCCCC(=O)N(C)[C@H](C(=O)N(C)[C@H](C(=O)N(C)[C@H](C(=O)N(C)[C@@H](C)C(=O)N(C)[C@@H](Cc1ccccc1)C(=O)N(C)CCCCCCCCC(=O)NCCNC(=O)CCC1=[N+]2C(=Cc3c(C)cc(C)n3[B-]2(F)F)C=C1)C(C)C)C(C)C)C(C)C ({Oct(7)enoyl}-[NMeV][NMeV][NMeV][NMeA][NMeF][X1]-{Ethylenediamine-BODIPY(FL)}) | Not Active | Active | Active | inactive | Active | Active | Not Active |  |  |  | 
2 | C=CCCCCCC(=O)N(C)[C@H](C(=O)N(C)[C@H](C(=O)N(C)[C@H](C(=O)N(C)[C@@H](C)C(=O)N(C)[C@@H](Cc1ccccc1)C(=O)OC)C(C)C)C(C)C)C(C)C ({Oct(7)enoyl}-[NMeV][NMeV][NMeV][NMeA][NMeF]-OMe) |  |  |  |  |  |  |  | 168 | 47 | 18.8 | 0.4
